Assay results from different studies.
Lines come from different studies, so protocols differ.
Target: Serine/threonine-protein kinase Nek11 (NEK11, Homo sapiens, UniProt Q8NG66)
Residues used in one study (Q8NG66 1-645): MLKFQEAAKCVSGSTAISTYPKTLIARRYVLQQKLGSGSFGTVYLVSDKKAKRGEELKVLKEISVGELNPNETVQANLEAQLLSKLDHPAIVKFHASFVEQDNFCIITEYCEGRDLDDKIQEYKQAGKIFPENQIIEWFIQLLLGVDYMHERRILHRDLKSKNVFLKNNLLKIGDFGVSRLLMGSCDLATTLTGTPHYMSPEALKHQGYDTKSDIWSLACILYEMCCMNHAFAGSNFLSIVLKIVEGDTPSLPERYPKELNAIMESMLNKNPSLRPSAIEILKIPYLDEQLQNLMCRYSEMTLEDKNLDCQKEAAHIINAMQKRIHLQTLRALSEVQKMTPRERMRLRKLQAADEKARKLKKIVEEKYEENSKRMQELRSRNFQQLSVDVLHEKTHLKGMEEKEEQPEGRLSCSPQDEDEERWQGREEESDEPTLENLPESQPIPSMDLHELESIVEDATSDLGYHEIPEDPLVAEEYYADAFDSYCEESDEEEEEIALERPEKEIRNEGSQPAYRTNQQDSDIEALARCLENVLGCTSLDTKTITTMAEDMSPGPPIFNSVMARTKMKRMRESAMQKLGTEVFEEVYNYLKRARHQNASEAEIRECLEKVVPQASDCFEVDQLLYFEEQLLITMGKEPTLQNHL

Structure (SMILES)	observed	action	technique	tested at	endpoint	result
C[C@H](c1ccc(F)cc1)N(Cc1cccc(C(=O)O)c1)C(=O)c1cnc2ccccc2c1	cell-free assay		competition with immobilised ligand	1 µM	remaining binding	82%
CC(C)(C)c1nc2c(s1)c1nc(N)ncc1c1ccc(NS(=O)(=O)c3c(F)cccc3F)c(F)c12	enzyme activity	inhibitor	radiometric	1 µM	remaining activity	60%
Cc1cnc(NC2CCOCC2)nc1-n1cnc(C(=O)NC(CN)c2cc(F)cc(Cl)c2)c1 (centres unmarked)	enzyme activity	inhibitor	radiometric	1 µM	remaining activity	81%
CNC(=O)c1cc(Oc2ccc(NC(=O)Nc3ccc(Cl)c(C(F)(F)F)c3)cc2)ccn1	enzyme activity	inhibitor		0.3 µM	inhibition	5%
C#Cc1cccc(Nc2ncnc3cc(OCCOC)c(OCCOC)cc23)c1	cell-free assay			0.5 µM	remaining signal	114%
Cc1ccc(C(=O)Nc2ccc(CN3CCN(C)CC3)c(C(F)(F)F)c2)cc1C#Cc1cnc2cccnn12	enzyme activity	inhibitor		23.5 nM	remaining activity	83%
CCN(CC)c1ccc(C2=NNC(=O)CC2C)cc1[N+](=O)[O-] (centres unmarked)	enzyme activity	inhibitor		10 µM	remaining activity	114%
CC(C)(O)[C@H]1CC[C@H](Nc2ccc3ncc(-c4cccc(C(F)(F)F)c4)n3n2)CC1	enzyme activity	inhibitor		1 µM	remaining activity	120%
CC(=O)N1CCC(c2ccc(C(=O)NC(=N)N)cc2C(F)(F)F)CC1	cell-free assay		competition with immobilised ligand	1 µM	remaining binding	100%
Cc1sc(C(=O)NC2COC2)cc1-n1cc(NC(=O)Nc2c(F)cccc2Cl)cn1	enzyme activity	inhibitor		10 µM	remaining activity	70%
CCC(=O)N[C@H]1CC[C@@H](C(=O)N(C)c2ccc(-c3nc4ccccc4o3)cc2)C1	cell-free assay		competition with immobilised ligand	1 µM	remaining binding	86%
O=C1Nc2ccc(Cl)cc2C1=Cc1cc(Cl)c(O)c(Cl)c1	cell-free assay			0.5 µM	remaining signal	104%
Cc1c(NC(=O)c2cc(C(N)=O)nc3cc(F)ccc23)c(C(F)(F)F)nn1Cc1ccc(C#N)cc1	cell-free assay		competition with immobilised ligand	1 µM	remaining binding	100%
Cc1ccc(Nc2nccc(N(C)c3ccc4c(C)n(C)nc4c3)n2)cc1S(N)(=O)=O	enzyme activity	inhibitor		10 µM	inhibition	23%
Clc1ccc(Nc2nnc(Cc3ccncc3)c3ccccc23)cc1	cell-free assay			0.5 µM	remaining signal	87%
Cc1cc(NC(=O)c2cccc3cc(-c4cccc5[nH]nc(N)c45)ccc23)ccc1F	enzyme activity	inhibitor		0.1 µM	activity vs control	91%
C[C@H](c1cccc(C#N)c1)n1cc(Cl)cc(C(N)=O)c1=N	cell-free assay		competition with immobilised ligand	1 µM	remaining binding	100%
CCN(CC)CCNC(=O)c1c(C)[nH]c(/C=C2\C(=O)Nc3ccc(F)cc32)c1C	enzyme activity	inhibitor		0.3 µM	inhibition	16%
O=C1NC(=O)c2cc(Nc3ccc(F)cc3)c(Nc3ccc(F)cc3)cc21	cell-free assay			0.5 µM	remaining signal	103%
CS(=O)(=O)N1CCCC(NC(=O)[C@H](CCC2CCCCC2)NC(=O)c2ccc(CNc3ncnc4c3nnn4-c3ccccc3)cc2)C1 (some centres unmarked)	cell-free assay		competition with immobilised ligand	0.1 µM	remaining binding	100%
